Assay results: ChEMBL document CHEMBL1146494, “Anthrone and oxanthrone C-glycosides from Picramnia latifolia collected in Peru” (J Nat Prod, 2004)
≈ marks a conversion by molar mass, not a printed value.

Experiments:
[1] = system: MCF7; assay: Cytotoxicity against human MCF7 cells; type: functional; details: read-out: ED50 (the source's name)
[2] = system: Mus musculus; assay: Toxicity in human MCF7 cells xenografted mouse at 6.25 to 50 mg/kg, ip after 4 days; type: organism-based; parameters: dose 6.25-50 mg/kg, route intraperitoneal; details: in vivo, 96 h
Summary of the method: (§1)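 In vivo hollow fiber assay in mice. Fibers containing the cancer cells were implanted at intraperitoneal and subcutaneous sites. The compound was given i.p. at 6.25, 12.5, 25 and 50 mg/kg body weight per injection, once daily for 4 days. Readouts were growth of the fiber-borne cells at each site, plus body weight and overt toxicity over the test period.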

[3] = system: Mus musculus; assay: Toxicity in human Lu1 cells xenografted mouse at 6.25 to 50 mg/kg, ip after 4 days; type: organism-based; parameters: dose 6.25-50 mg/kg, route intraperitoneal; details: in vivo, 96 h; summary of the method: as §1
[4] = Cytotoxicity against HUVEC; type: cell-based; details: human, HUVEC cells; read-out: ED50 (the source's name)
[5] = system: Mus musculus; assay: Toxicity in human LNCAP cells xenografted mouse at 6.25 to 50 mg/kg, ip after 4 days; type: organism-based; parameters: dose 6.25-50 mg/kg, route intraperitoneal; details: in vivo, 96 h; summary of the method: as §1
[6] = system: LNCaP; assay: Cytotoxicity against human LNCAP cells; type: functional; details: read-out: ED50 (the source's name)
[7] = system: Lu1; assay: Cytotoxicity against human Lu1 cells; type: functional; details: read-out: ED50 (the source's name)

In the case of `Cc1cc(O)c2c(c1)C(=O)c1ccc(O)c(O)c1C2=O`, the EC50 [1] is reported as 4.7 µg/mL (≈ 17.4 µM), the Activity [2] is reported as “Non-toxic” and the Activity [3] is reported as “Non-toxic”. For the same compound, the CC50 [4] was 5 µg/mL (≈ 18.5 µM), the Activity [5] was “Non-toxic” and the EC50 [6] was 3.6 µg/mL (≈ 13.3 µM). It also gave an EC50 [7] of 3 µg/mL (≈ 11.1 µM).
`Cc1cc(O)c2c3c(cccc13)-c1cccc(O)c1C2=O` showed an EC50 [1] of over 5 µg/mL, a CC50 [4] of over 5 µg/mL and an EC50 [6] of over 5 µg/mL. For the same compound, the EC50 [7] was over 5 µg/mL.
Work on `COc1cc(O)c2c(c1)C(=O)c1c(O)cc(C)cc1C2=O` yielded an EC50 [1] of over 5 µg/mL, a CC50 [4] of over 5 µg/mL and an EC50 [6] of over 5 µg/mL. The EC50 [7] was over 5 µg/mL.
Work on `Cc1cc(O)c2c(c1)-c1cccc3ccc(O)c(c13)C2=O` yielded an EC50 [1] of over 5 µg/mL, a CC50 [4] of over 5 µg/mL and an EC50 [6] of over 5 µg/mL. It also gave an EC50 [7] of over 5 µg/mL.
Compound `CC[C@H](CC[C@@H](C)[C@H]1CC[C@H]2[C@@H]3CC=C4C[C@@H](O)CC[C@]4(C)[C@H]3CC[C@]12C)C(C)C` [BETA-SITOSTEROL] has an EC50 [1] of over 5 µg/mL, a CC50 [4] of over 5 µg/mL and an EC50 [6] of over 5 µg/mL. For the same compound, the EC50 [7] was over 5 µg/mL.
In the case of `Cc1cc(O[C@@H]2O[C@H](CO)[C@@H](O)[C@H](O)[C@H]2O)c2c(c1)C(=O)c1cccc(O)c1C2=O` [CHRYSOPHANEIN], the EC50 [1] is reported as over 5 µg/mL, the CC50 [4] is reported as over 5 µg/mL and the EC50 [6] is reported as over 5 µg/mL. For the same compound, the EC50 [7] was over 5 µg/mL.
`Cc1cc(O)c2c(c1)C(=O)c1cccc(O)c1C2=O` [CHRYSOPHANOL] showed an EC50 [1] of over 5 µg/mL, a CC50 [4] of over 5 µg/mL and an EC50 [6] of over 5 µg/mL. For the same compound, the EC50 [7] was over 5 µg/mL.
Compound `Cc1cc(O)c2c(c1)[C@@H](C[C@H]1OC[C@@H](OC(=O)c3ccccc3)[C@@H](O)[C@@H]1O)c1cccc(O)c1C2=O` [PICRAMNIOSIDE G] has an EC50 [1] of over 5 µg/mL, a CC50 [4] of over 5 µg/mL and an EC50 [6] of over 5 µg/mL. For the same compound, the EC50 [7] was over 5 µg/mL.
For `Cc1cc(O)c2c(c1)[C@H](C[C@H]1OC[C@@H](OC(=O)c3ccccc3)[C@@H](O)[C@@H]1O)c1cccc(O)c1C2=O` [PICRAMNIOSIDE H], the EC50 [1] was over 5 µg/mL, the CC50 [4] was over 5 µg/mL and the EC50 [6] was over 5 µg/mL. It also gave an EC50 [7] of over 5 µg/mL.
For `Cc1cc(O)c2c(c1)C(=O)c1cccc(O[C@@H]3O[C@H](CO)[C@@H](O)[C@H](O)[C@H]3O)c1C2=O` [PULMATIN], the EC50 [1] was over 5 µg/mL, the CC50 [4] was over 5 µg/mL and the EC50 [6] was over 5 µg/mL. For the same compound, the EC50 [7] was over 5 µg/mL.
Work on `COc1cc2ccc(=O)oc2cc1O` [SCOPOLETIN] yielded an EC50 [1] of over 5 µg/mL, a CC50 [4] of over 5 µg/mL and an EC50 [6] of over 5 µg/mL. The EC50 [7] was over 5 µg/mL.
Work on `CC[C@H](CC[C@@H](C)[C@H]1CC[C@H]2[C@@H]3CC=C4C[C@@H](O[C@@H]5O[C@H](CO)[C@@H](O)[C@H](O)[C@H]5O)CC[C@]4(C)[C@H]3CC[C@]12C)C(C)C` [SITOGLUSIDE] yielded an EC50 [1] of over 5 µg/mL, a CC50 [4] of over 5 µg/mL and an EC50 [6] of over 5 µg/mL. It also gave an EC50 [7] of over 5 µg/mL.
Work on `O=c1ccc2ccc(O)cc2o1` [UMBELLIFERONE] yielded an EC50 [1] of over 5 µg/mL, a CC50 [4] of over 5 µg/mL and an EC50 [6] of over 5 µg/mL. It also gave an EC50 [7] of over 5 µg/mL.
